From ChEMBL document CHEMBL2346655, “Synthesis and in vitro biological evaluation of 2,6,9-trisubstituted purines targeting multiple cyclin-dependent kinases” (Eur J Med Chem, 2013)
Activity calls are given as the source filed them. No cut-off for these calls is given here.

Key:
HCT-116 [1] = assay: Induction of apoptosis in human HCT116 cells assessed as caspase-3/7 activation up to 25 uM by fluorescence assay; type: functional, cell-based
Method in brief: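 After 24 h treatment, cells were lysed on ice for 20 min in pH 7.4 HEPES/KCl/EDTA/EGTA/0.2% CHAPS buffer with protease inhibitors and cleared at 10,000 × g for 30 min at 4 °C. Protein was equalized, then incubated for 1 h with 100 μM Ac-DEVD-AMC in PIPES buffer pH 7.3 containing DTT. Fluorescence was read at 355/460 nm; 100 μM Ac-DEVD-CHO served as the negative control.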

HCT-116 [2] = assay: Cell cycle arrest in human HCT116 cells assessed as accumulation at subG1 phase at 1 uM after 24 hrs by propidium iodide staining-based flow cytometric analysis (reference value: 1.4%); type: functional
Method in brief: (§1)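 Sub-confluent cells treated at several concentrations for 24 h, then pulsed with 10 μM BrdU for 30 min at 37 °C before harvest. Cells were PBS-washed, fixed in 70% ethanol, denatured in 2 M HCl and neutralized. Stained with fluorescein anti-BrdU and propidium iodide; DNA content read by flow cytometry with 488 nm excitation.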

[3] = target: T1, CDK9/cyclin T1 (Homo sapiens) (UniProt O60563+P50750); assay: Inhibition of CDK9/CyclinT1 in human HCT116 cells assessed as decrease in Mdm2 expression at 1 to 5 uM after 24 hrs by immunoblotting analysis; type: cell-based; settings: HCT-116
Method in brief: (§2)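 Immunoblot: cells lysed by harvesting in Laemmli sample buffer, proteins run on SDS-PAGE, electroblotted to nitrocellulose, blocked, primary antibodies overnight, peroxidase-conjugated secondaries, ECL detection by CCD camera. Antibodies included anti-phospho RNA polymerase II (S2), anti-RNA polymerase II (ARNA-3), anti-p53 (DO-1), anti-p21waf1 (118), anti-PCNA.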

[4] = target: T1, CDK9/cyclin T1 (Homo sapiens); assay: Inhibition of CDK9/CyclinT1 in human HCT116 cells assessed as increase in p53 expression at 1 to 5 uM after 24 hrs by immunoblotting analysis; type: cell-based; settings: HCT-116; method in brief: as §2
HCT-116 [5] = assay: Induction of apoptosis in human HCT116 cells assessed as change in PUMA level up to 5 uM after 24 hrs by immunoblotting analysis; type: functional, cell-based
Method in brief: (§3)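 Cells were treated for 24 h, harvested directly into Laemmli sample buffer, and run on SDS-PAGE. Proteins were blotted to nitrocellulose, blocked, probed overnight with primary antibodies, then with peroxidase-linked secondaries. Bands were detected by ECL with a CCD camera. PCNA and tubulin served as loading references.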

K562 [6] = assay: Cell cycle arrest in human K562 cells assessed as accumulation at G1 phase at 5 uM after 24 hrs by propidium iodide staining-based flow cytometric analysis (reference value: 47.3%); type: functional; method in brief: as §1
CDK9/cyclin T1 = CDK9/cyclin T1 (Homo sapiens, UniProt P50750); assay: Inhibition of CDK9/CyclinT1 (unknown origin) using (YSPTSPS)2KK as substrate; type: protein-complex assay
Method in brief: (§4)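 Buffer was 60 mM HEPES-NaOH pH 7.5, 3 mM MgCl2, 3 mM MnCl2, vanadate, DTT and PEG. Reactions were stopped with H3PO4 and spotted on P-81 paper, which was then washed. Radioactivity was imaged; IC50 taken from dose–response curves.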

[7] = target: T1, CDK9/cyclin T1 (Homo sapiens); assay: Inhibition of CDK9/CyclinT1-mediated phosphorylation of RNA polymerase 2 at Ser2 in human HCT116 cells up to 25 uM after 24 hrs by immunoblotting analysis; type: cell-based; settings: HCT-116; method in brief: as §2
[8] = target: Cyclin-dependent kinase 7/ cyclin H (Homo sapiens) (UniProt P51946+P50613); assay: Inhibition of CDK7/CyclinH/MAT1-mediated phosphorylation of RNA polymerase 2 at Ser5 in human HCT116 cells up to 25 uM after 24 hrs by immunoblotting analysis; type: cell-based; settings: HCT-116
HCT-116 [9] = assay: Cell cycle arrest in human HCT116 cells assessed as accumulation at G1 phase at 1 uM after 24 hrs by propidium iodide staining-based flow cytometric analysis (reference value: 48.8%); type: functional; method in brief: as §1
HCT-116 [10] = assay: Cell cycle arrest in human HCT116 cells assessed as accumulation at G2/M phase at 5 uM after 24 hrs by propidium iodide staining-based flow cytometric analysis (reference value: 19.6%); type: functional; method in brief: as §1
K562 [11] = assay: Induction of apoptosis in human K562 cells assessed as change in BCL2 level up to 5 uM after 24 hrs by immunoblotting analysis; type: functional, cell-based; method in brief: as §3
K562 [12] = assay: Cell cycle arrest in human K562 cells assessed as accumulation at subG1 phase at 5 uM after 24 hrs by propidium iodide staining-based flow cytometric analysis (reference value: 2.4%); type: functional; method in brief: as §1
HCT-116 [13] = assay: Induction of apoptosis in human HCT116 cells assessed as caspase-3 activation up to 5 uM after 24 hrs by immunoblotting analysis; type: functional, cell-based; method in brief: as §3
K562 [14] = assay: Induction of apoptosis in human K562 cells assessed as PARP cleavage up to 5 uM after 24 hrs by immunoblotting analysis; type: functional, cell-based; method in brief: as §3
K562 [15] = assay: Cell cycle arrest in human K562 cells assessed as accumulation at S phase at 1 uM after 24 hrs by propidium iodide staining-based flow cytometric analysis (reference value: 38.8%); type: functional; method in brief: as §1
HCT-116 [16] = assay: Induction of apoptosis in human HCT116 cells assessed as change in BCL2 level up to 5 uM after 24 hrs by immunoblotting analysis; type: functional, cell-based; method in brief: as §3
[17] = target: T1, CDK9/cyclin T1 (Homo sapiens); assay: Inhibition of CDK9/CyclinT1-mediated phosphorylation of RNA polymerase 2 at Ser2 in human K562 cells up to 25 uM after 24 hrs by immunoblotting analysis; type: cell-based; method in brief: as §2
[18] = target: T1, CDK9/cyclin T1 (Homo sapiens); assay: Inhibition of CDK9/CyclinT1-mediated phosphorylation of RNA polymerase 2 at Ser5 in human HCT116 cells up to 25 uM after 24 hrs by immunoblotting analysis; type: cell-based; settings: HCT-116; method in brief: as §2
[19] = target: T1, CDK9/cyclin T1 (Homo sapiens); assay: Inhibition of CDK9/CyclinT1 in human ARN8 cells assessed as increase in p53-dependent transcriptional activity at 2 uM after 24 hrs by beta-galactosidase reporter gene assay; type: cell-based
Method in brief: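 Arn-8 human melanoma cells stably carrying p53-responsive pRGCΔfoslacZ reporter; 24 h compound exposure, then permeabilized with 0.3% Triton X-100 for 15 min. 4-Methylumbelliferon-β-D-galactopyranoside added (80 μM final); fluorescence read at 355/460 nm (ex/em) after 1 h as β-galactosidase activity.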

[20] = target: Cyclin-dependent kinase 7/ cyclin H (Homo sapiens, UniProt P50613); assay: Inhibition of CDK7/CyclinH/MAT1 (unknown origin) using (YSPTSPS)2KK as substrate; type: protein-complex assay; method in brief: as §4
[21] = target: Cyclin-dependent kinase 2/cyclin E1 (Homo sapiens, UniProt P24941); assay: Inhibition of CDK2/Cyclin E (unknown origin) expressed in Sf9 cells using histone H1 as substrate
HCT-116 [22] = assay: Induction of apoptosis in human HCT116 cells assessed as decrease in MCL1 level after 24 hrs by immunoblotting analysis; type: functional, cell-based; method in brief: as §3
K562 [23] = assay: Cell cycle arrest in human K562 cells assessed as accumulation at G2/M phase at 5 uM after 24 hrs by propidium iodide staining-based flow cytometric analysis (reference value: 13.8%); type: functional; method in brief: as §1
K562 [24] = assay: Cell cycle arrest in human K562 cells assessed as accumulation at G1 phase at 1 uM after 24 hrs by propidium iodide staining-based flow cytometric analysis (reference value: 47.3%); type: functional; method in brief: as §1

Cyclin-dependent kinase 7/ cyclin H, sequence (P51946 whole entry): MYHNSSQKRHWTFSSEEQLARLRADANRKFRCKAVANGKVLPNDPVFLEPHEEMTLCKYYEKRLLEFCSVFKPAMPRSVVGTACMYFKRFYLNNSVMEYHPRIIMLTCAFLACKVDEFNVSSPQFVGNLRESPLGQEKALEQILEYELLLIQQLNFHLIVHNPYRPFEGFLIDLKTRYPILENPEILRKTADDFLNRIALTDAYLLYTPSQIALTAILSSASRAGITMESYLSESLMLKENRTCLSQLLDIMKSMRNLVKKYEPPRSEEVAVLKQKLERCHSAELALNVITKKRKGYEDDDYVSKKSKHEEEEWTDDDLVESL
Cyclin-dependent kinase 7/ cyclin H, sequence (P50613 whole entry): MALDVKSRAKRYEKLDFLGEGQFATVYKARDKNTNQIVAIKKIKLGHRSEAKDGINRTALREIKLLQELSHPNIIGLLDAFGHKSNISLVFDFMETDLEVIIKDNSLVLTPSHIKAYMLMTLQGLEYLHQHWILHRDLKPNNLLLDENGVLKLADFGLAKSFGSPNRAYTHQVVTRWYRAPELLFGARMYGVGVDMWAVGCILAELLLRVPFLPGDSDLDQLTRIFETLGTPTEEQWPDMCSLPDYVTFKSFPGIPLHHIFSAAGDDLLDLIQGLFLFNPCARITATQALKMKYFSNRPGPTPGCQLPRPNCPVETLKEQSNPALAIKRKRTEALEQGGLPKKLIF
CDK9/cyclin T1, sequence (O60563 whole entry): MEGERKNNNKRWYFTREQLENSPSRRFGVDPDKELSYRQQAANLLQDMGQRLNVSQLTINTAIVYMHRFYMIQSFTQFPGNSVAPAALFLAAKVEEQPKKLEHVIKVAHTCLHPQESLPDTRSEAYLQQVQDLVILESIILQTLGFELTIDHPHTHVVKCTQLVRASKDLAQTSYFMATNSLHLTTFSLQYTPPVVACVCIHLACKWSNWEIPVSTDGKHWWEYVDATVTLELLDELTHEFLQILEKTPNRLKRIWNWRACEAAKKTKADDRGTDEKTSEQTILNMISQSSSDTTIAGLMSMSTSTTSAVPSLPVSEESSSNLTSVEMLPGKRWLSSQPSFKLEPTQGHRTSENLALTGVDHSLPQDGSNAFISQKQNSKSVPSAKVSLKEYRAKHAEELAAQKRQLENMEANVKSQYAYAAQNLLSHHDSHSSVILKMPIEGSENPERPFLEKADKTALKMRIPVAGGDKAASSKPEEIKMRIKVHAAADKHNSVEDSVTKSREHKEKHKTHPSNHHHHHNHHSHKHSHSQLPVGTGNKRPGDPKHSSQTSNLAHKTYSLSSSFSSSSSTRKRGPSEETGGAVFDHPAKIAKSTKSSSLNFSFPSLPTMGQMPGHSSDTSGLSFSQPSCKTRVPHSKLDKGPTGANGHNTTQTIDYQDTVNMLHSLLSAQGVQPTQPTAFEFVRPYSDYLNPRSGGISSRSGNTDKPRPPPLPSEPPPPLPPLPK
CDK9/cyclin T1, sequence (P50750 whole entry): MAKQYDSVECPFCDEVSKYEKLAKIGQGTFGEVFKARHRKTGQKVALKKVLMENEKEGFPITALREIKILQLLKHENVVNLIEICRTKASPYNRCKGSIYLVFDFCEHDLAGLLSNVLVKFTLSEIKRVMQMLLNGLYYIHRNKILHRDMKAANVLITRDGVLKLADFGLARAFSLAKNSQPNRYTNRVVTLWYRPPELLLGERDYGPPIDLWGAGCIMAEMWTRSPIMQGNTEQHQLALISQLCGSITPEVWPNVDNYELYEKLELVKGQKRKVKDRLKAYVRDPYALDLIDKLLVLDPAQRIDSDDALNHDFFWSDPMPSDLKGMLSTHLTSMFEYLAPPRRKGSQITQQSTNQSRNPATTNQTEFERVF

SMILES: CC[C@@H](Nc1nc(NCc2cc(Cl)ccc2O)c2ncn(C(C)C)c2n1)C(C)O (mixture of isomers)
- Activity (HCT-116 [1]): Active
- Activity (HCT-116 [2]): 3.3%
- inhibition [3]: Active
- inhibition [4]: Active
- Activity (HCT-116 [5]): inactive
- Activity (K562 [6]): 40.7%
- IC50 (CDK9/cyclin T1): 165 nM
- inhibition [7]: Active
- inhibition [8]: Active
- Activity (HCT-116 [9]): 39.4%
- Activity (HCT-116 [10]): 37.9%
- Activity (K562 [11]): inactive
- Activity (K562 [12]): 10.9%
- Activity (HCT-116 [13]): inactive
- Activity (K562 [14]): Active
- Activity (K562 [15]): 39.8%
- Activity (HCT-116 [16]): inactive
- inhibition [17]: Active
- inhibition [18]: Active
- inhibition [19]: Active
- IC50 [20]: 97 nM
- IC50 [21]: 13.1 nM
- Activity (HCT-116 [22]): Dose-dependent effect
- Activity (K562 [23]): 31.5%
- Activity (K562 [24]): 31.5%
